Experimental data from ChEMBL document CHEMBL4014344, “Discovery of the Soluble Guanylate Cyclase Stimulator Vericiguat (BAY 1021189) for the Treatment of Chronic Heart Failure” (J Med Chem, 2017).
The source made the active and inactive calls. The calls are words filed in the database; no cut-off is given here.

Key:
[1] = test system: Heart; experiment: Cardiotoxicity in Wistar rat assessed as effect on left ventricular diastolic pressure administered for 20 mins; assay type: toxicity, tissue-based
In short: (§1)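 Male Wistar rats (200−250 g) anesthetized with Narcoren 100 mg/kg ip. Excised heart Langendorff-perfused at constant flow 10 mL/min with Krebs−Henseleit buffer gassed with 95% O2/5% CO2. Values expressed as relative change from baseline before compound application.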

[2] = test system: Rattus norvegicus; experiment: Antihypertensive activity in L-NAME-treated renin transgenic rat co-expressing RenTG(mRRen2)27 assessed as reduction in proteinuria administered qd via oral gavage up to 21 days; assay type: functional
In short: (§2)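 Male RenTG(mRRen2)27 rats, 8 weeks old, given L-NAME in drinking water (50 mg/L) throughout. Randomised to placebo (2 mL/kg qd, n = 20) or 3 and 10 mg/kg/day po by gavage qd (n = 15 per group). Tail-cuff blood pressure on day 0, 7, 14 and 21. Plasma taken at day 22 end. Unpaired t test, mean ± SEM.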

[3] = test system: Rattus norvegicus; experiment: Effect on mortality in L-NAME-treated renin transgenic rat co-expressing RenTG(mRRen2)27 assessed as survival rate at 10 mg/kg administered qd via oral gavage up to 21 days (reference value: 25%); assay type: functional; conditions: 504 h
[4] = Oral bioavailability in Beagle dog administered via oral gavage after 24 hrs by LC-MS analysis; assay type: ADME, organism-based, Canis lupus familiaris; conditions: in vivo
In short: (§3)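 Male Wistar rats and female beagle dogs. iv in plasma/DMSO (rat) or H2O/PEG 400/EtOH (dog). Oral gavage in H2O/PEG 400/EtOH for both. Rats jugular-catheterised ≥1 d before dosing. Usually >10 blood samples, at least two after 24 h. Plasma quantified by LC-MS with internal standard. CL, t1/2, Vss and F calculated from plasma curves. Blood clearance via blood/plasma ratio (20 min blood incubation).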

[5] = test system: Artery; experiment: Inhibition of U46619-induced contractions in porcine coronary artery rings; assay type: functional; conditions: Sus scrofa
[6] = test system: Rattus norvegicus; experiment: Antihypertensive activity in L-NAME-treated renin transgenic rat co-expressing RenTG(mRRen2)27 assessed as reduction in heart hypertrophy in left ventricle administered qd via oral gavage up to 21 days; assay type: functional
In short: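 Renin transgenic RenTG(mRRen2)27 male rats, 8 weeks old, on L-NAME drinking water (50 mg/L). Dosed by gavage qd with placebo (n = 20) or 3 or 10 mg/kg/day (n = 15 each). At day 22 animals were anesthetized and sacrificed, and left and right ventricles were dissected and weighed for hypertrophy. Unpaired t test versus placebo.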

[7] = test system: Saphenous artery; experiment: Inhibition of phenylephrine-induced contractions in Chinchilla rabbit saphenous artery rings administered at the beginning of the last resting period of 28 mins; assay type: functional; conditions: Oryctolagus cuniculus
[8] = test system: Rattus norvegicus; experiment: Effect on mortality in L-NAME-treated renin transgenic rat co-expressing RenTG(mRRen2)27 assessed as increase in survival rate administered qd via oral gavage up to 21 days; assay type: functional
In short: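 L-NAME (50 mg/L, drinking water) treated male RenTG(mRRen2)27 rats aged 8 weeks. Placebo (n = 20) or 3 or 10 mg/kg/day by oral gavage qd (n = 15/group). Survival checked on days 1, 8, 15 and at study end (day 22).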

[9] = molecular target: Cytochrome P450 2C9 (Homo sapiens, UniProt P11712); experiment: Inhibition of human liver microsomes CYP2C9 using diclofenac as substrate; assay type: ADME
[10] = test system: Rattus norvegicus; experiment: Antihypertensive activity in L-NAME-treated renin transgenic rat co-expressing RenTG(mRRen2)27 assessed as reduction in systolic blood pressure increase at 3 to 10 mg/kg, administered qd via oral gavage up to 21 days; assay type: functional, organism-based; in short: as §2
[11] = Terminal half life in iv dosed Beagle dog blood after 24 hrs by LC-MS analysis; assay type: ADME, organism-based, Canis lupus familiaris; conditions: whole blood, read-out: beta t1/2 (converted); in short: as §3
[12] = molecular target: T1, Cytochrome P450 2A6 (Homo sapiens, UniProt P11509); experiment: Inhibition of human liver microsomes CYP2A6 using coumarin as substrate; assay type: ADME
T1 sequence (P11509 whole entry): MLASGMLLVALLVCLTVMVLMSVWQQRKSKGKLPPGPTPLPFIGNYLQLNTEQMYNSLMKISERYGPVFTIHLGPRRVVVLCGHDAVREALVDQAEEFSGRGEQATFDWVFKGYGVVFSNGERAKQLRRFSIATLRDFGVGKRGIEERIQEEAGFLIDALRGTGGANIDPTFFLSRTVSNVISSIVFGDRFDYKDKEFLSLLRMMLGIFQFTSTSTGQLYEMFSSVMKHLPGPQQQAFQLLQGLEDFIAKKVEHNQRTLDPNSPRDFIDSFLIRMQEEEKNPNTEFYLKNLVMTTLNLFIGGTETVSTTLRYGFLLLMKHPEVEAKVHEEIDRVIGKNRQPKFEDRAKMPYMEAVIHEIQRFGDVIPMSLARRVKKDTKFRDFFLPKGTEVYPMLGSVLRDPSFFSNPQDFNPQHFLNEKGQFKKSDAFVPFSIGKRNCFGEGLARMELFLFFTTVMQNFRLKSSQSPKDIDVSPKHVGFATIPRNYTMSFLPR

[13] = test system: Heart; experiment: Cardiotoxicity in Wistar rat assessed as effect on heart rate administered for 20 mins; assay type: toxicity, tissue-based; in short: as §1
[14] = Volume of distribution at steady state in iv dosed Beagle dog after 24 hrs by LC-MS analysis; assay type: ADME, organism-based, Canis lupus familiaris; conditions: in vivo, read-out: Vdss; in short: as §3
[15] = test system: Rattus norvegicus; experiment: Antihypertensive activity in L-NAME-treated renin transgenic rat co-expressing RenTG(mRRen2)27 assessed as reduction in osteopontin expression at 3 to 10 mg/kg administered qd via oral gavage up to 21 days; assay type: functional, organism-based; in short: as §2
[16] = test system: Saphenous artery; experiment: Vasorelaxant activity in nirate-tolerant Chinchilla rabbit saphenous artery ring administered at the beginning of the last resting period of 28 mins in presence of sorbide dinitrate; assay type: functional; conditions: Oryctolagus cuniculus

Sequence of Cytochrome P450 2C9 (P11712 whole entry): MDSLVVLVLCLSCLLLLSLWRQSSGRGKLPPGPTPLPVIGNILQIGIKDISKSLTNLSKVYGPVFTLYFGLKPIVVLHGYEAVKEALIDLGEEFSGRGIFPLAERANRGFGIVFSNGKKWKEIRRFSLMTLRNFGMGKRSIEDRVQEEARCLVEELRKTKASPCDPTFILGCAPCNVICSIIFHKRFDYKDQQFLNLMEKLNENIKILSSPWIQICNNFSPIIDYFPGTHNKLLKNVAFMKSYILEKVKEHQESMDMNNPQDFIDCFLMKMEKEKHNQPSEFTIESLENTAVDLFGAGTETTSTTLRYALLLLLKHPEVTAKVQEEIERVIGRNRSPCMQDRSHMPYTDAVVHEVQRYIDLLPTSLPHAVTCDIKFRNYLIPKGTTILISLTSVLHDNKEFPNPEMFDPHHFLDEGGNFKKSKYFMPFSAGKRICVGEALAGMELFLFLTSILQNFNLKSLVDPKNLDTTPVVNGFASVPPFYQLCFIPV

**Q.** For `COC(=O)Nc1c(N)nc(-c2nn(Cc3ccccc3F)c3ncc(F)cc23)nc1N` [VERICIGUAT], which Activity [1] is on record?
**A.** Non-Toxic

**Q.** What about the Activity [2] of the same molecule?
**A.** Dose-dependent effect

**Q.** What about the survival at 10 mg/kg [3] of the same molecule?
**A.** 90%

**Q.** And the bioavailability [4]?
**A.** 75%

**Q.** What about the IC50 [5] of the same molecule?
**A.** 956 nM

**Q.** What about the Activity [6] of the same molecule?
**A.** Dose-dependent effect

**Q.** What about the IC50 [7] of the same molecule?
**A.** 798 nM

**Q.** What about the Activity [8] of the same molecule?
**A.** Dose-dependent effect

**Q.** What about the IC50 [9] of the same molecule?
**A.** > 50000 nM

**Q.** And the Activity [10]?
**A.** Active

**Q.** What about the half-life [11] of the same molecule?
**A.** 6.2 h

**Q.** And the IC50 [12]?
**A.** > 50000 nM

**Q.** What about the Activity [13] of the same molecule?
**A.** Non-Toxic

**Q.** What about the Vd [14] of the same molecule?
**A.** 1.4 L/kg

**Q.** What about the Activity [15] of the same molecule?
**A.** Active

**Q.** And the IC50 [16]?
**A.** 5.8 nM
